PAD4 inh: PAD4 (human) enzyme inhibition; Q9UM07; recombinant PAD4, RCA probe fluorescence polarization; inhibition, % at 6.36 µM; hit rate 0.41% among 330,000;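 active = percent inhibition above a cutoff equal to the mean of all tested compounds plus 3 SD, cut at about 15% in these data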;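 note: 0% = PAD4 with RCA probe and DMSO and 100% = probe without PAD4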
Apaf-1 inh: inhibitors of human Apaf-1 apoptosome | reconstituted apoptosome caspase-3 activity, DEVD-Rh110 fluorescence | inhibition, % at 20 µM | hit rate 0.71% among 330,000 | AID 489030; active = inhibition of at least 40% at 20 µM;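 note: plate controls were DMSO wells for no effect and DEVD-CHO caspase inhibitor wells for full effect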
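Material: reconstituted apoptosome with Apaf-1, cytochrome c, caspase-9, procaspase-3, dATP; medium: pH 7.5 Hepes buffer with CHAPS, BSA, DTT; also added: cytochrome c and DEVD-Rh110 substrate; timing: 30 min plus 50 min, RT; signal: Rh110 fluorescence intensity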
Rin1-Abl PPI inh: human Rin1-Abl interaction inhibition. P00519+Q13671. TR-FRET Rin1/Abl binding, biochemical. inhibition, % at 7.35 µM. hit rate 0.4% among 360,000. AID 588664; in the data active = inhibition above about 5%, passing the limit was not always enough
SUMO HTRF inh: SUMOylation inhibition; P63279; hit rate 0.36% among 290,000; HTRF SUMOylation assay, SAE1/SAE2 + UBC9, in vitro; inhibition, % at 35 µM; in the data active = inhibition above about 50%, passing the limit was not always enough
Target sequence (P63279 whole entry, looked up): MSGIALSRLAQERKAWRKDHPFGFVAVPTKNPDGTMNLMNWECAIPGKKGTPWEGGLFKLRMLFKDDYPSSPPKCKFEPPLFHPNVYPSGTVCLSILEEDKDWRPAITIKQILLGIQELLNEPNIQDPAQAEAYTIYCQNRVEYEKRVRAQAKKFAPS
UBC13 polyUb: blocks human UBC13 polyubiquitin chain formation; P61088; TR-FRET; inhibition, % at 20 µM; hit rate 0.47% among 330,000; AID 485273; in the data active = inhibition above about 45%, passing the limit was not always enough
Target sequence (P61088 whole entry, looked up): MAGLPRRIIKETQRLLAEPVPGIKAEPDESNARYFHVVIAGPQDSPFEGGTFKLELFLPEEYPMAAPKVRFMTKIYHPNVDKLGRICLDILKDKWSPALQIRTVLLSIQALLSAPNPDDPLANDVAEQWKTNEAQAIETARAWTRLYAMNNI
GSTO1 inh: blocks human GSTO1 in RBBP9 counter-screen. hit rate 1.1% among 300,000. inhibition, % at 5.96 µM. AID 1974. recombinant GSTO1, activity-based probe fluorescence polarization. P78417;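 active = inhibition above the campaign mean inhibition plus 3 SD, cut at about 35% in these data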;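 note: 0% = GSTO1-1 with DMSO and 100% = wells lacking GSTO1-1 enzyme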
Target sequence (P78417 whole entry, looked up): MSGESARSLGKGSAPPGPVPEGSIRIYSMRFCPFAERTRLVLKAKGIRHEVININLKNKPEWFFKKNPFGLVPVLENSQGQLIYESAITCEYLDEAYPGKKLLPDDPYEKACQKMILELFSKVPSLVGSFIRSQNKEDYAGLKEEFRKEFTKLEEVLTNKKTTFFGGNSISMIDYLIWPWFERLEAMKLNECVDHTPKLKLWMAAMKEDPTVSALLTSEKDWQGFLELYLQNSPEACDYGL
PAD4 FP conf: PAD4 (human) inhibition, confirmed; shares compounds with PAD4 inh; recombinant PAD4, RCA probe fluorescence polarization; inhibition, % at 6.36 µM; hit rate 28% among 1,200;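 active = mean inhibition across replicates above the hit cutoff set by the earlier primary screen, cut at about 15% in these data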;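 note: inhibitors block active-site labeling by the probe so polarization falls; 0% = PAD4 with probe and DMSO and 100% = probe without PAD4 enzyme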
The depositor's hits bear a star; · = not tested or not shown. An excerpt weighted towards active compounds, which were near 2.2% of everything screened.

SMILES	PAD4 inh	Apaf-1 inh	Rin1-Abl PPI inh	SUMO HTRF inh	UBC13 polyUb	GSTO1 inh	PAD4 FP conf
O=C(NCc1cc(Cl)cc(Cl)c1)c1ccc2nc([C@H]3C[C@H](O)[C@@H](CO)O3)[nH]c2c1	·	·	1	·	·	·	·
Cc1c(C(=O)Oc2ccc(-c3cnc4ccccc4n3)cc2)cccc1[N+](=O)[O-]	62*	-6	-5	21	-3	-2	57*
O=C1c2ccccc2-c2onc3ccc(N4CCCC4)c1c23	·	·	-18	-52	·	·	·
Cc1cc(C(=O)CSc2nc(N)cc(N)n2)c(C)n1CC1CCCO1 (centres undefined)	2	-2	0	·	3	·	·
Cc1cccc(CN2CCN(c3nc4nonc4nc3NC3CC3)CC2)c1	28*	-2	0	-10	-1	2	6
COc1cc(/C=C(\C#N)C(N)=O)ccc1OCc1c(C)no[n+]1[O-]	-5	-4	-2	15	-2	19	·
Cc1ccc(C=Nc2cccnc2N)cc1	15*	9	-8	1	-5	5	5
O=C(Nc1cccc(C(F)(F)F)c1)c1cccnc1NCCc1ccccc1	-6	19	1	-30	18	-6	·
CC1(C(=O)Nc2ccc3c(c2)OCO3)CCN1C(=O)CCC1CCCC1 (centres undefined)	·	·	2	·	·	·	·
Cc1cc(=O)[nH]c(NN)n1	16*	-20	2	3	9	0	7
Cc1ccc(NC(=O)C(C)N2CCOCC2)c(C(=O)c2ccccc2)c1 (centres undefined)	40*	9	4	22	2	2	2
CSc1ccccc1NC(=O)C(C)N(C)CC(=O)N1CCN(Cc2ccccc2)CC1 (centres undefined)	·	·	1	·	·	·	·
CCOC(=O)C1CCN(c2cc3c(cc2NC(=O)c2ccccc2Cl)n(C)c(=O)n3C)CC1	0	21	0	25	10	-6	·
CC(OC(=O)c1ccccc1C(=O)N(C)c1ccccc1)C(=O)Nc1ccc(C(N)=O)cc1 (centres undefined)	-3	2	2	·	-2	0	·
CCOC(=O)c1ccc(NC(=O)c2c(N)n(Cc3ccccc3)c(=O)[nH]c2=O)cc1	0	12	4	·	-24	7	·
CCn1nc(C)c(CNC(=O)C2CCC(=O)N(CCc3ccc(Cl)cc3)C2)c1C (centres undefined)	-2	17	-1	4	-7	4	·
CCCC(=O)c1ccc(O)cc1O	·	-1	1	1	3	·	·
CCNc1c2c3c(cccc3n(C)c1=O)C(=O)c1ccccc1-2	88*	10	·	38	-310	42*	91*
CCN(CC)c1cccc(OC2=NS(=O)(=O)c3ccccc32)c1	65*	3	6	13	7	17	-4
COc1cc(OC)c(OC)cc1/C=C1\CC(C)C/C(=C\c2cc(OC)c(OC)cc2OC)C1=O (centres undefined)	-6	·	1	0	·	22	·
CN(C)S(=O)(=O)c1ccc(N2CCCC2)c(C(=O)NNC(=O)c2ccc(F)cc2)c1	1	16	0	·	-3	·	·
CC1(C)Cc2ccccc2C(CSc2ccccc2C(=O)O)=N1	20*	27	-2	4	-6	12	20*
S=c1[nH]nc(-c2cc(-c3ccccc3)n[nH]2)n1/N=C/c1cccc(Cl)c1	16*	26	0	·	-10	4	9
COc1cc(OC)c2cc(C(=O)N[C@H](C(=O)N3CCC[C@H]3C(=O)O)C(C)C)n(C)c2c1	3	-2	1	11	-2	3	·
CCn1c(C)nc2cc(C(=O)N/N=C/c3ccccc3)ccc21	-8	-2	5	-3	0	1	·
SMILES	PAD4 inh	Apaf-1 inh	Rin1-Abl PPI inh	SUMO HTRF inh	UBC13 polyUb	GSTO1 inh	PAD4 FP conf
COc1ccc(-c2cc(C(=O)N3CCCCCC3)c3ccccc3n2)c(OC)c1	16*	20	-2	14	3	6	49*
COc1cccc(NC(=O)c2ccccc2-c2ccccc2C(=O)O)c1	18*	4	-3	13	-4	-2	0
CCn1c(CSc2n[nH]c(N)n2)nc2cc(C(=O)O)ccc21	51*	-4	-6	17	4	22	58*
COc1ccccc1C1c2ccc3ccccc3c2Oc2ncn(CCN(C)C)c(=N)c21 (centres undefined)	19*	19	-1	25	37	1	1
C#CCOCCOCCOCCNc1nc(N2CCN(C(=O)[C@H](CCCCN)n3cc(C(N)CO)nn3)CC2)nc(N2CCN(C(=O)[C@H](CCC(=O)O)n3cc(C(N)Cc4ccc(O)cc4)nn3)CC2)n1 (some centres undefined)	·	15	·	23	0	·	·
COc1ccc(OC)c2[nH]c(=O)c(CCNC(=O)C(C)C)cc12	0	-3	-2	32	-8	3	·
O=C(N/N=C/c1cn(-c2cccs2)nc1-c1ccccc1)c1ccccc1O	27*	15	-4	-25	-16	-29	-3
COc1cc(C=O)ccc1OCc1ccncc1	28*	4	-5	12	3	-2	-6
CCC(=O)Oc1ccc(-c2cnc3ccccc3n2)cc1	20*	9	1	-11	-12	0	9
NS(=O)(=O)c1ccc(NC(=S)NCc2ccc(Cl)cc2)cc1	20*	7	1	-18	9	0	6
COc1cc(OC)cc(-c2c(-c3cccs3)c3cc(-c4ccc(C(N)=O)cc4)ccc3n2C)c1	0	-10	-1	·	26	·	·
COc1ccccc1N1CCN(c2ccc3c(c2)S(=O)(=O)c2cccc(C(=O)NCc4cccc(F)c4)c2C3=O)CC1	·	·	-4	·	·	·	·
CC(C)(C)N(Cc1ccccc1)C(=O)COC(=O)c1ccc(S(=O)(=O)N2CCOCC2)cc1	-1	18	3	·	4	·	·
Cc1noc(NS(=O)(=O)c2ccc(NC(=O)CSc3nc4ccccc4s3)cc2)c1C	19*	2	-1	-4	-6	1	-5
COc1ccc(NC(=O)CCS(=O)(=O)c2ccc(OC)cc2)cc1	20*	4	1	-7	-12	-1	7
Nc1ccccc1O	15*	7	6	·	3	·	0
O=C(N/N=C\c1ccc(-c2ccccc2[N+](=O)[O-])o1)C1COc2cc3ccccc3cc2O1 (centres undefined)	17*	81*	2	-5	-35	13	-5
CS(=O)(=O)c1ccc(C(=O)Nc2cccc(-c3nc4ccccc4[nH]3)c2)cc1	28*	6	-7	8	5	-14	13
CC(C)CNC(=O)C1Nc2ccccc2C2C=CCC12 (centres undefined)	-6	10	3	·	-48	21	·
O=C(O)CCNc1ccc(NCCC(=O)O)c2c1C(=O)c1ccccc1C2=O	22*	-12	-7	-99	-100	18	11
CC1=C(C#N)C(=O)OC(C)(C)C1	47*	-4	-1	-5	1	7	15*
COc1cc(OC)cc(C(=O)Nc2ccc(S(=O)(=O)Nc3ccccn3)cc2)c1	5	4	4	4	7	5	·

Screening results: PubChem, several laboratories
